High-throughput results deposited in PubChem by Johns Hopkins Ion Channel Center.
Kir21 block: inhibitors of mouse Kir2.1 inward-rectifier potassium channel | HEK293-Kir2.1, FluxOR thallium flux fluorescence; stronger effect = lower value | actives 0.85% (n = 310,000) | AID 1672, 2009 | B-score at 10 µM;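 active = fluorescence ratio B-score at or below minus 3 SD of library scores, with starting-brightness B-score within 2 SD, cut at about -4.2 in these data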;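 also: channel flux triggered by added potassium and thallium sulfate stimulus; B-score of peak minus minimum fluorescence over baseline after thallium stimulus; more negative B-score means stronger Kir2.1 block with less thallium influx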
TRPC4 potent: positive allosteric modulators of TRPC4, primary screen, cell-based, mouse TRPC4beta, HEK293 mu-opioid, Fluo-4 calcium | B-score at 10 µM | Short transient receptor potential channel 4 (Mus musculus), Q9QUQ5 | actives 0.42% (n = 310,000) | AID 2227, 2009 | DAMGO EC20, Fluo-4 Ca2+ flux; stronger effect = higher value;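 active = B-score of calcium response area above 5 SD of library B-scores, with initial fluorescence ratio within 5 SD of library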
Target sequence (Q9QUQ5 whole entry, looked up): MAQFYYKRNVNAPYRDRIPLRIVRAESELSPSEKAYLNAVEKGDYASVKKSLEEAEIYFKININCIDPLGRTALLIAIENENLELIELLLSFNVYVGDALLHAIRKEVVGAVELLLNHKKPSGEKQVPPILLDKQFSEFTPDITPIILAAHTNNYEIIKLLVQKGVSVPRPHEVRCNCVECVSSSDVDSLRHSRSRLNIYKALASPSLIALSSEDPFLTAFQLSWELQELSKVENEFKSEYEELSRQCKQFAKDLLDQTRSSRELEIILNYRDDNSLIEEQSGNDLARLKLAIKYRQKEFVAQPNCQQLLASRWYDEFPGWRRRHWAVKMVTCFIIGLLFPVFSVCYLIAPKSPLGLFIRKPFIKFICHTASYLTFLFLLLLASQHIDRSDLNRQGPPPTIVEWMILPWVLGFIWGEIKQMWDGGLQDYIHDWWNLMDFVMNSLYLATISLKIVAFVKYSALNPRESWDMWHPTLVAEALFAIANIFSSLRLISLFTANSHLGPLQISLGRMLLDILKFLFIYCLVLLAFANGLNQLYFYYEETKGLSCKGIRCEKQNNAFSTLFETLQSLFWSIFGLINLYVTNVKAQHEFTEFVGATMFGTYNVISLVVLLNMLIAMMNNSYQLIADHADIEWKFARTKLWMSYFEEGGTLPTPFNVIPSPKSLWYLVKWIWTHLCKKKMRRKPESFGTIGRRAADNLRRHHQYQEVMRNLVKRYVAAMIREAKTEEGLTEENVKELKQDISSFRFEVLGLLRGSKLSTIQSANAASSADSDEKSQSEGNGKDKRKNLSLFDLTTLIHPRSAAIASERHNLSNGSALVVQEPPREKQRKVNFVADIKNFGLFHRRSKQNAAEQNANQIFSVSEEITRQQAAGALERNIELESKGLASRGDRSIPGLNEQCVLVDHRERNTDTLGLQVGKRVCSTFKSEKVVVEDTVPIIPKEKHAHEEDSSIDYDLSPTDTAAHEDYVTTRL
TRPC6 activator: mouse TRPC6 channel activators, primary screen, cell-based, HEK293, membrane potential dye; Short transient receptor potential channel 6 (Mus musculus), Q61143; HEK293-TRPC6 membrane potential dye fluorescence; stronger effect = higher value; B-score at 10 µM; actives 0.13% (n = 310,000); AID 2550, 2010;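 active = B-score of the integrated fluorescence ratio above library mean plus 3 SD, and starting fluorescence ratio within library mean plus 5 SD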;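 also: higher score means more depolarization so channel activation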
TRPC6 inh: mouse TRPC6 channel inhibitors, primary screen, cell-based, HEK293, membrane potential dye | ACh-evoked depolarization; stronger effect = lower value | B-score at 10 µM | actives 1.1% (n = 310,000) | AID 2553, 2010;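 active = B-score under library mean minus 3 SD, initial fluorescence not abnormally high, positive integrated signal ratio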;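 also: B-score derived from integrated fluorescence ratio over the kinetic read; more negative B-score means stronger inhibition of depolarization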
TRPC4 inh: inhibitors of mouse TRPC4 channel, primary screen, Fluo4 calcium, HEK293 TRPC4beta/mu-opioid cells. DAMGO-evoked Fluo4 calcium flux; stronger effect = lower value. Short transient receptor potential channel 4 (Mus musculus), Q9QUQ5. actives 0.39% (n = 300,000). B-score at 10 µM;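 active = B-score over 3 SD under the library average, no early fluorescence shift, positive overall ratio signal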
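Assay system: HEK293 cells with stable TRPC4beta plus mu-opioid receptor expression; Probe or stimulus: DAMGO in two steps, submaximal then maximal; Dosing: single-point compound dosing; Measured by: Fluo4 calcium-dye fluorescence, kinetic read; Read-out basis: B score from integrated Fluo4 fluorescence ratio.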
TRPC4 act: activators of mouse TRPC4 channel, primary screen, Fluo4 calcium, HEK293 TRPC4beta/mu-opioid cells. B-score at 10 µM. Short transient receptor potential channel 4 (Mus musculus), Q9QUQ5. Fluo4 calcium fluorescence; stronger effect = higher value. actives 0.49% (n = 310,000). AID 2237, 2010;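 active = B-score above 5 SD of library B-scores, and initial fluorescence ratio not above library mean plus 5 SD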;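 also: positive B-score marks a calcium rise read as TRPC4 activation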
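Assay system: HEK293 cells stably co-expressing mouse TRPC4beta and mu-opioid receptor / Timing: Fluo4 dye loading 45 min at room temperature, 110 s recording / Signal: Fluo4 calcium-sensitive dye fluorescence, kinetic, 1 Hz baseline / Read-out: integrated baseline-normalised fluorescence ratio, converted to per-well B score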
TRPC4 sel inh 2: second check of whether TRPC6 inhibitors also affect mouse TRPC4. shares compounds with TRPC6 inh. HEK293 TRPC4/MOR, membrane potential dye fluorescence; channel activated by saturating DAMGO dose. inhibition, % at 10 µM. actives 42% (n = 920). AID 2776;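 active = compounds whose fluorescence signal differed from control wells by over 3 SD, either direction, in both duplicate plates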
TRPC4 spec: mouse TRPC4 modulation by TRPC6 hits, confirmation, selectivity assay for TRPC6 inhibitor project, cell-based, HEK293 TRPC4/mu-opioid, membrane potential dye | shares compounds with TRPC6 inh | membrane potential fluorescence | activity change, negative = inhibition, % at 10 µM | actives 61% (n = 920) | AID 2777, 2010;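 active = rise or fall in signal beyond 3 SD of buffer-only wells in both replicate plates, either sign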;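 also: integrated kinetic ratio of fluorescence range over baseline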
HEK293 MPD ctr 2-1: nonspecific membrane potential effects, parental HEK293, confirmation, counter-screen for TRPC6 inhibitor project, cell-based, second counter screen; shares compounds with TRPC6 inh; parental HEK293 membrane potential dye fluorescence; maximal acetylcholine challenge after compound addition; signal change vs control, % at 10 µM; AID 2779, 2010; actives 31% (n = 920);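 active = membrane potential signal moving either way by over 3 SD of the maximum-effect control, in both duplicate plates, meaning non-specific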
HEK293 MPD ctr-1: membrane potential modulation in parental HEK293, confirmation, counter-screen for TRPC6 inhibitor project, cell-based. shares compounds with TRPC6 inh. parental HEK293 membrane potential dye fluorescence. membrane potential signal change, % at 10 µM. actives 60% (n = 920);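 active = membrane potential signal shifting up or down by more than 3 SD of buffer-only wells, on both duplicate plates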
HEK293 MPD ctr-2: parental HEK293 membrane potential modulation, confirmation, counter-screen for TRPC6 modulator project, cell-based. shares compounds with TRPC6 inh. membrane potential dye fluorescence. membrane potential signal change, % at 10 µM. actives 51% (n = 2,400);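 active = membrane potential signal moves up or down beyond 5 SD from buffer-only wells, on both duplicate plates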
HEK293 MPD ctr 2-2: parental HEK293 nonspecific activity of TRPC6 modulators, second screen | shares compounds with TRPC6 inh | membrane potential dye fluorescence; after compound, maximal acetylcholine stimulation | inhibition, % at 10 µM | actives 14% (n = 2,400) | AID 488926;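 active = membrane potential signal drops by more than 5 SD from the mean control signal, in both duplicate plates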
TRPC4/MOR mod: TRPC4 modulation by TRPC6 hit compounds, confirmation, selectivity assay for TRPC6 modulator project, cell-based, HEK293 TRPC4/mu-opioid, membrane potential dye, mouse; shares compounds with TRPC6 inh; membrane potential fluorescence; percent change from control (negative = decrease, positive = increase), % at 10 µM; AID 488927, 2010; actives 69% (n = 2,400);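 active = membrane potential signal moved up or down beyond 5 SD of buffer control wells, in both duplicate plates, actives on both sides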
TRPC4/MOR inh 2: mouse TRPC4 off-target activity of TRPC6 modulators, second screen; shares compounds with TRPC6 inh; HEK293 TRPC4/mu-opioid, membrane potential dye fluorescence; stimulated with maximal-effect DAMGO; inhibition, % at 10 µM; actives 55% (n = 2,400); AID 488928;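 active = drop in membrane potential signal beyond 5 SD of the control wells in both duplicate plates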;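 also: TRPC4 counter screen for TRPC6 hits run under conditions tuned for TRPC6 not TRPC4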
TRPC6 block conf: mouse TRPC6 channel inhibitors, confirmation, HEK293 cells, membrane potential dye, duplicate. shares compounds with TRPC6 inh. ACh-evoked depolarization. inhibition, % at 10 µM. actives 43% (n = 3,300). AID 488960, 2010;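 active = fluorescence ratio falls more than 5 SD below the full-stimulation control mean, in both duplicate runs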;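 also: integrated fluorescence ratio of peak minus minimum over baseline after agonist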
TRPC6 act conf: mouse TRPC6 channel activators, confirmation, HEK293 cells, membrane potential dye, duplicate | AID 488961, 2010 | activation, % at 10 µM | actives 11% (n = 2,800) | shares compounds with TRPC6 inh | HEK293-TRPC6 membrane potential dye fluorescence, FDSS;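 active = ratio signal rise beyond 5 SD above unstimulated control wells' mean, seen in both duplicate runs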
Large screens that a line does not name were inactive (follow-up assays come after a bar, where shown). This is a sample that favours compounds with a hit; in the whole collection about 2.9% have one here.

COc1cc(/C=C/C(=O)c2ccc3c(c2)OCO3)cc(Cl)c1O	TRPC6 activator 52, TRPC4 act 100 | HEK293 MPD ctr-2 active | HEK293 MPD ctr 2-2 active | TRPC4/MOR mod 258% | TRPC4/MOR inh 2 54% | TRPC6 act conf 342%
COc1ccc(Cc2nnc(NS(=O)(=O)c3ccc(Cl)cc3)s2)cc1OC	none
Cc1ccc(-n2ncc(C(=O)N3CCN(C(=O)c4ccco4)CC3)c2-n2cccc2)cc1	TRPC6 inh -5.26 | HEK293 MPD ctr-2 inactive | HEK293 MPD ctr 2-2 inactive | TRPC4/MOR mod 9.0% | TRPC4/MOR inh 2 inactive | TRPC6 block conf 59.0%
O=C(COC(=O)c1ccc(Cl)cc1[N+](=O)[O-])NC(=O)c1ccccc1	TRPC6 inh -5.9 | HEK293 MPD ctr-2 inactive | HEK293 MPD ctr 2-2 inactive | TRPC4/MOR mod inactive | TRPC4/MOR inh 2 inactive | TRPC6 block conf inactive | TRPC6 act conf inactive
CCOC(=O)c1c(NC(=O)/C=C/C(=O)O)sc(C)c1-c1ccc(C(C)(C)C)cc1	TRPC6 activator 14, TRPC4 inh -10 | HEK293 MPD ctr-2 inactive | HEK293 MPD ctr 2-2 inactive | TRPC4/MOR mod 18.5% | TRPC4/MOR inh 2 50.0% | TRPC6 block conf inactive | TRPC6 act conf 29.5%
CCn1c(=O)n(CC)c2cc(N3CCCC3)c(NC(=O)c3ccc(C)c([N+](=O)[O-])c3)cc21	none
Cc1cccc(-n2nc(C(=O)c3ccco3)cc(-c3nc4ccccc4[nH]3)c2=N)c1	TRPC6 inh -5.4 | HEK293 MPD ctr-2 inactive | HEK293 MPD ctr 2-2 inactive | TRPC4/MOR mod 20% | TRPC4/MOR inh 2 45% | TRPC6 block conf inactive | TRPC6 act conf inactive
COc1ccc(-n2nc(C(=O)NCC(=O)Nc3cccc(Cl)c3)c3ccccc3c2=O)cc1OC	none
CCOC(=O)C1CCN(Cc2ccc(OCc3ccccc3)cc2)CC1	none
O=C(NC(NNc1ccc([N+](=O)[O-])cc1)(C(F)(F)F)C(F)(F)F)c1ccccc1Cl	none
Cn1c(=O)cc(OCCCC(=O)NCCN2CCN(c3ccccc3F)CC2)c2ccccc21	none
Cc1ccc2sc(N(CCCN(C)C)C(=O)c3ccc(Br)s3)nc2c1C	TRPC6 inh -6.53 | HEK293 MPD ctr-2 inactive | HEK293 MPD ctr 2-2 inactive | TRPC4/MOR mod -20.0% | TRPC4/MOR inh 2 80.5% | TRPC6 block conf inactive | TRPC6 act conf inactive
Cc1cccc(N2CCN(C(=O)c3ccc4c(c3)c(C)c(C)n4C)CC2C)c1 (stereo not drawn)	TRPC6 inh -5.1 | HEK293 MPD ctr-2 inactive | HEK293 MPD ctr 2-2 inactive | TRPC4/MOR mod inactive | TRPC4/MOR inh 2 inactive | TRPC6 block conf inactive | TRPC6 act conf inactive
NS(=O)(=O)c1ccc(NN=C2CCN(Cc3ccccc3)CC2)c([N+](=O)[O-])c1	TRPC4 potent 17, TRPC6 inh -5.72 | HEK293 MPD ctr-2 inactive | HEK293 MPD ctr 2-2 inactive | TRPC4/MOR mod inactive | TRPC4/MOR inh 2 inactive | TRPC6 block conf inactive | TRPC6 act conf inactive
Fc1c(F)c(-n2nnc3ccccc32)c(F)c(F)c1Cl	none
CSc1nc2ccccc2n1C(=O)NC1CCCCC1	none
O=[N+]([O-])c1ccc(S(=O)(=O)N2CCN(C3CCN(Cc4ccccc4)CC3)CC2)cc1	TRPC6 inh -5.9 | HEK293 MPD ctr-2 inactive | HEK293 MPD ctr 2-2 inactive | TRPC4/MOR mod inactive | TRPC4/MOR inh 2 38% | TRPC6 block conf inactive | TRPC6 act conf inactive
COCCNC(=O)/C(C#N)=C1\N=C(N)c2ccccc21	none
CCCCNc1c(C(=O)OCC)c(C)nc2c1cnn2CC	none
CCc1ccc(NS(=O)(=O)c2ccc3oc(=O)ccc3c2)cc1	none
O=c1[nH]c2ccc(S(=O)(=O)N3CCN(c4ccccc4F)CC3)cc2s1	TRPC6 inh -8 | TRPC4 sel inh 2 inactive | TRPC4 spec 0.3% | HEK293 MPD ctr 2-1 226% | HEK293 MPD ctr-1 inactive | TRPC6 block conf inactive | TRPC6 act conf inactive
CCN1CCN(C(=O)c2ccc(C)c(S(=O)(=O)Nc3cccc(C)c3)c2)CC1	TRPC6 inh -5.77 | HEK293 MPD ctr-2 inactive | HEK293 MPD ctr 2-2 inactive | TRPC4/MOR mod inactive | TRPC4/MOR inh 2 inactive | TRPC6 block conf inactive | TRPC6 act conf inactive
